# Experimental data gathered from unrelated publications.
# Compare with care: the assays were run in different laboratories.
# Target: Serine/threonine-protein kinase 26 (STK26, Homo sapiens, UniProt Q9P289)
Compound,read-out,action,technique,concentration,endpoint,value
COc1ccc2[nH]c3c4[nH]c5ccc(OC)cc5c4c4c(c3c2c1)C(=O)NC4=O,binding,,competition with immobilised ligand,1 µM,remaining binding,85%
C1=C/COCc2cc(ccc2OCCN2CCCC2)Nc2nccc(n2)-c2cccc(c2)COC/1,binding,,,0.1 µM,remaining binding,74%
CO[C@@H]1[C@H](N(C)C(=O)c2ccccc2)C[C@H]2O[C@]1(C)n1c3ccccc3c3c4c(c5c6ccccc6n2c5c31)C(=O)NC4,enzyme activity,inhibitor,,1 µM,inhibition,47%
Cc1cc(O)c(-c2ccc([C@@H](C)CN(C)C)cc2)c2c1[nH]c(=O)c1sccc12,enzyme activity,inhibitor,,0.1 µM,inhibition,19.3%
CC(C)S(=O)(=O)c1ccc2nccc(Nc3ccc4sc(C5CCCC5)nc4c3)c2c1,enzyme activity,inhibitor,,1 µM,activity vs control,84%
CN1CCN(C(=O)c2ccc(NC(=O)Nc3ccc(N(C)c4ccnc(Nc5ccc(CS(C)(=O)=O)cc5)n4)cc3)cc2)CC1,binding,,competition with immobilised ligand,1 µM,remaining binding,11%
CC#CC(=O)N1CCC[C@H]1c1nc(-c2ccc(C(=O)Nc3ccccn3)cc2)c2c(N)nccn12,enzyme activity,inhibitor,,1 µM,inhibition,0%
CCCCC(=O)Nc1ccc(-c2ccc3ncn(CCC)c(=O)c3c2)cn1,binding,,competition with immobilised ligand,0.5 µM,remaining binding,100%
